In brackets after ≈: the same amount, converted by molar mass.
Assays:
Candida albicans [1] = experiment: Antimicrobial activity against Candida albicans isolate 47 after 48 hrs by microdilution broth method; type: functional; conditions: isolate 47, 48 h
Procedure, shortened: (§1)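 Yeasts were grown overnight on Sabouraud dextrose agar at 35°C, suspended in water, and adjusted at 530 nm to McFarland 0.5 (approximately 1-5 x 10^6 CFU/ml). They were then diluted 1:100 and 1:20 in RPMI 1640 with 0.165 M MOPS and 2% glucose. Compound in DMSO was tested at ten concentrations, 0.25–256 mg/L, with incubation at 35°C. At 48 h, MIC was read spectrophotometrically as 50% turbidity reduction versus growth control.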

Candida parapsilosis [2] = experiment: Antimicrobial activity against Candida parapsilosis ATCC 22019 after 48 hrs by microdilution broth method; type: functional; conditions: Lodderomyces parapsilosis, ATCC 22019, 48 h; procedure, shortened: as §1
Pichia kudriavzevii [3] = experiment: Antimicrobial activity against Candida krusei isolate 43 after 48 hrs by microdilution broth method; type: functional
Candida parapsilosis [4] = experiment: Antimicrobial activity against Candida parapsilosis isolate 26 after 48 hrs by microdilution broth method; type: functional; conditions: Lodderomyces parapsilosis, isolate 26, 48 h; procedure, shortened: as §1
Proteus mirabilis = experiment: Antimicrobial activity against Proteus mirabilis isolate after 24 hrs by microdilution broth method
Pseudomonas aeruginosa [5] = experiment: Antimicrobial activity against Pseudomonas aeruginosa isolate 1 after 24 hrs by microdilution broth method; conditions: isolate 1, 24 h
Escherichia coli = experiment: Antimicrobial activity against Escherichia coli isolate after 24 hrs by microdilution broth method
Candida parapsilosis [6] = experiment: Antimicrobial activity against Candida parapsilosis isolate 44 after 48 hrs by microdilution broth method; type: functional; conditions: Lodderomyces parapsilosis, isolate 44, 48 h; procedure, shortened: as §1
[7] = test system: Cryptococcus deneoformans; experiment: Antimicrobial activity against Cryptococcus neoformans var. neoformans isolate 25 after 48 hrs by microdilution broth method; type: functional; conditions: isolate 25, 48 h; procedure, shortened: as §1
Candida albicans [8] = experiment: Antimicrobial activity against Candida albicans isolate 41 after 48 hrs by microdilution broth method; type: functional; conditions: isolate 41, 48 h; procedure, shortened: as §1
Candida albicans [9] = experiment: Antimicrobial activity against Candida albicans isolate 48 after 48 hrs by microdilution broth method; type: functional; conditions: isolate 48, 48 h; procedure, shortened: as §1
Candida tropicalis [10] = experiment: Antimicrobial activity against Candida tropicalis isolate 33 after 48 hrs by microdilution broth method; type: functional; conditions: isolate 33, 48 h; procedure, shortened: as §1
Nakaseomyces glabratus [11] = experiment: Antimicrobial activity against Candida glabrata isolate 30 after 48 hrs by microdilution broth method; type: functional; procedure, shortened: as §1
Staphylococcus aureus = experiment: Antimicrobial activity against methicillin-susceptible Staphylococcus aureus isolate after 24 hrs by microdilution broth method
Pichia kudriavzevii [12] = experiment: Antimicrobial activity against Candida krusei ATCC 6258 after 48 hrs by microdilution broth method; type: functional; conditions: ATCC 6258, 48 h
Candida albicans [13] = experiment: Antimicrobial activity against Candida albicans isolate 31 after 48 hrs by microdilution broth method; type: functional; conditions: isolate 31, 48 h; procedure, shortened: as §1
Nakaseomyces glabratus [14] = experiment: Antimicrobial activity against Candida glabrata isolate 46 after 48 hrs by microdilution broth method; type: functional; procedure, shortened: as §1
[15] = test system: Cryptococcus deneoformans; experiment: Antimicrobial activity against Cryptococcus neoformans var. neoformans isolate 30 after 48 hrs by microdilution broth method; type: functional; conditions: isolate 30, 48 h; procedure, shortened: as §1
Nakaseomyces glabratus [16] = experiment: Antimicrobial activity against Candida glabrata isolate 32 after 48 hrs by microdilution broth method; type: functional; conditions: isolate 32, 48 h; procedure, shortened: as §1
Pseudomonas aeruginosa [17] = experiment: Antimicrobial activity against Pseudomonas aeruginosa isolate 2 after 24 hrs by microdilution broth method; conditions: isolate 2, 24 h
[18] = test system: Cryptococcus deneoformans; experiment: Antimicrobial activity against Cryptococcus neoformans var. neoformans isolate 14 after 48 hrs by microdilution broth method; type: functional; conditions: isolate 14, 48 h; procedure, shortened: as §1
Pichia kudriavzevii [19] = experiment: Antimicrobial activity against Candida krusei isolate 31 after 48 hrs by microdilution broth method; type: functional; conditions: isolate 31, 48 h; procedure, shortened: as §1
Nakaseomyces glabratus [20] = experiment: Antimicrobial activity against Candida glabrata isolate 49 after 48 hrs by microdilution broth method; type: functional; procedure, shortened: as §1
[21] = test system: Cryptococcus deneoformans; experiment: Antimicrobial activity against Cryptococcus neoformans var. neoformans isolate 27 after 48 hrs by microdilution broth method; type: functional; conditions: isolate 27, 48 h; procedure, shortened: as §1
Candida tropicalis [22] = experiment: Antimicrobial activity against Candida tropicalis isolate 11 after 48 hrs by microdilution broth method; type: functional; conditions: isolate 11, 48 h; procedure, shortened: as §1
Candida parapsilosis [23] = experiment: Antimicrobial activity against Candida parapsilosis isolate 19 after 48 hrs by microdilution broth method; type: functional; conditions: Lodderomyces parapsilosis, isolate 19, 48 h; procedure, shortened: as §1
Pichia kudriavzevii [24] = experiment: Antimicrobial activity against Candida krusei isolate 48 after 48 hrs by microdilution broth method; type: functional
Candida tropicalis [25] = experiment: Antimicrobial activity against Candida tropicalis isolate 22 after 48 hrs by microdilution broth method; type: functional; conditions: isolate 22, 48 h; procedure, shortened: as §1
Candida albicans [26] = experiment: Antimicrobial activity against Candida albicans ATCC 90028 after 48 hrs by microdilution broth method; type: functional; conditions: ATCC 90028, 48 h
Procedure, shortened: (§2)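 Yeasts grown overnight on Sabouraud dextrose agar at 35°C, suspended in sterile water, and adjusted to McFarland 0.5 at 530 nm (about 1-5 x 10^6 CFU/ml), then diluted 1:100 and 1:20 in RPMI 1640 with 0.165 M MOPS and 2% glucose. Compound in DMSO tested at ten concentrations, 0.25-256 mg/L, at 35°C. MIC read spectrophotometrically at 48 h as 50% turbidity reduction versus growth control.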

Candida tropicalis [27] = experiment: Antimicrobial activity against Candida tropicalis isolate 15 after 48 hrs by microdilution broth method; type: functional; conditions: isolate 15, 48 h; procedure, shortened: as §1
Candida parapsilosis [28] = experiment: Antimicrobial activity against Candida parapsilosis isolate 39 after 48 hrs by microdilution broth method; type: functional; conditions: Lodderomyces parapsilosis, isolate 39, 48 h; procedure, shortened: as §2

MIC (Candida albicans [1])	MIC (Candida parapsilosis [2])	MIC (Pichia kudriavzevii [3])	MIC (Candida parapsilosis [4])	MIC [7]	MIC (Candida albicans [9])	MIC (Candida tropicalis [10])	MIC (Nakaseomyces glabratus [11])	MIC (Pichia kudriavzevii [12])	MIC (Candida albicans [13])	MIC (Nakaseomyces glabratus [14])	MIC [15]	MIC (Nakaseomyces glabratus [16])	MIC [18]	MIC (Pichia kudriavzevii [19])	MIC (Nakaseomyces glabratus [20])	MIC [21]	MIC (Candida tropicalis [22])	MIC (Candida parapsilosis [23])	MIC (Pichia kudriavzevii [24])	SMILES	further results
4 µg/mL (≈ 16.2 µM)	32 µg/mL (≈ 129 µM)	1 µg/mL (≈ 4.04 µM)	16 µg/mL (≈ 64.7 µM)	0.5 µg/mL (≈ 2.02 µM)	4 µg/mL (≈ 16.2 µM)	32 µg/mL (≈ 129 µM)	2 µg/mL (≈ 8.09 µM)	1 µg/mL (≈ 4.04 µM)	4 µg/mL (≈ 16.2 µM)	2 µg/mL (≈ 8.09 µM)	0.5 µg/mL (≈ 2.02 µM)	2 µg/mL (≈ 8.09 µM)	0.25 µg/mL (≈ 1.01 µM)	1 µg/mL (≈ 4.04 µM)	2 µg/mL (≈ 8.09 µM)	0.25 µg/mL (≈ 1.01 µM)	32 µg/mL (≈ 129 µM)	32 µg/mL (≈ 129 µM)	2 µg/mL (≈ 8.09 µM)	Cc1nn(C)c(-c2cccs2)c1/[N+]([O-])=N/C#N	MIC (Candida albicans [26]): 4 µg/mL (≈ 16.2 µM); MIC (Candida tropicalis [27]): 64 µg/mL (≈ 259 µM); MIC (Candida parapsilosis [28]): 16 µg/mL (≈ 64.7 µM); MIC (Candida tropicalis [25]): 32 µg/mL (≈ 129 µM)
4 µg/mL (≈ 17.3 µM)	32 µg/mL (≈ 138 µM)	2 µg/mL (≈ 8.65 µM)	8 µg/mL (≈ 34.6 µM)	0.25 µg/mL (≈ 1.08 µM)	4 µg/mL (≈ 17.3 µM)	128 µg/mL (≈ 554 µM)	1 µg/mL (≈ 4.32 µM)	1 µg/mL (≈ 4.32 µM)	2 µg/mL (≈ 8.65 µM)	1 µg/mL (≈ 4.32 µM)	0.25 µg/mL (≈ 1.08 µM)	2 µg/mL (≈ 8.65 µM)	0.25 µg/mL (≈ 1.08 µM)	1 µg/mL (≈ 4.32 µM)	1 µg/mL (≈ 4.32 µM)	0.25 µg/mL (≈ 1.08 µM)	32 µg/mL (≈ 138 µM)	64 µg/mL (≈ 277 µM)	2 µg/mL (≈ 8.65 µM)	Cc1c(/[N+]([O-])=N/C#N)c(-c2ccco2)nn1C	MIC (Candida albicans [26]): 1 µg/mL (≈ 4.32 µM); MIC (Candida tropicalis [27]): 128 µg/mL (≈ 554 µM); MIC (Candida parapsilosis [28]): 16 µg/mL (≈ 69.2 µM); MIC (Candida tropicalis [25]): 128 µg/mL (≈ 554 µM)
> 128 µg/mL	> 128 µg/mL	> 128 µg/mL	> 128 µg/mL	128 µg/mL (≈ 482 µM)	> 128 µg/mL	> 128 µg/mL	> 128 µg/mL	> 128 µg/mL	> 128 µg/mL	> 128 µg/mL	128 µg/mL (≈ 482 µM)	> 128 µg/mL	64 µg/mL (≈ 241 µM)	> 128 µg/mL	> 128 µg/mL	64 µg/mL (≈ 241 µM)	> 128 µg/mL	> 128 µg/mL	> 128 µg/mL	Cc1c(/[N+]([O-])=N/C(N)=O)c(-c2cccs2)nn1C	MIC (Candida albicans [26]): > 128 µg/mL; MIC (Candida tropicalis [27]): > 128 µg/mL; MIC (Candida parapsilosis [28]): > 128 µg/mL; MIC (Candida tropicalis [25]): > 128 µg/mL

SMILES	MIC (Candida albicans [1])	MIC (Candida parapsilosis [2])	MIC (Pichia kudriavzevii [3])	MIC (Candida parapsilosis [4])	MIC [7]	MIC (Candida albicans [9])	MIC (Candida tropicalis [10])	MIC (Nakaseomyces glabratus [11])	MIC (Pichia kudriavzevii [12])	MIC (Candida albicans [13])	MIC (Nakaseomyces glabratus [14])	MIC [15]	MIC (Nakaseomyces glabratus [16])	MIC [18]	MIC (Pichia kudriavzevii [19])	MIC (Nakaseomyces glabratus [20])	MIC [21]	MIC (Candida tropicalis [22])	MIC (Candida parapsilosis [23])	MIC (Pichia kudriavzevii [24])	further results
Cc1nn(C)c(C)c1/[N+]([O-])=N/C#N	32 µg/mL (≈ 179 µM)	32 µg/mL (≈ 179 µM)	32 µg/mL (≈ 179 µM)	64 µg/mL (≈ 357 µM)	32 µg/mL (≈ 179 µM)	32 µg/mL (≈ 179 µM)	64 µg/mL (≈ 357 µM)	64 µg/mL (≈ 357 µM)	16 µg/mL (≈ 89.3 µM)	32 µg/mL (≈ 179 µM)	64 µg/mL (≈ 357 µM)	32 µg/mL (≈ 179 µM)	16 µg/mL (≈ 89.3 µM)	32 µg/mL (≈ 179 µM)	32 µg/mL (≈ 179 µM)	64 µg/mL (≈ 357 µM)	32 µg/mL (≈ 179 µM)	128 µg/mL (≈ 714 µM)	64 µg/mL (≈ 357 µM)	32 µg/mL (≈ 179 µM)	MIC (Proteus mirabilis): > 128 µg/mL; MIC (Pseudomonas aeruginosa [5]): > 128 µg/mL; MIC (Escherichia coli): > 128 µg/mL; MIC (Candida parapsilosis [6]): 64 µg/mL (≈ 357 µM); MIC (Candida albicans [8]): 32 µg/mL (≈ 179 µM); MIC (Staphylococcus aureus): > 128 µg/mL; MIC (Pseudomonas aeruginosa [17]): > 128 µg/mL; MIC (Candida tropicalis [25]): 64 µg/mL (≈ 357 µM)
Cc1cc(-c2c(/[N+]([O-])=N/C#N)c(C)nn2C)no1	128 µg/mL (≈ 520 µM)	> 128 µg/mL	32 µg/mL (≈ 130 µM)	128 µg/mL (≈ 520 µM)	8 µg/mL (≈ 32.5 µM)	128 µg/mL (≈ 520 µM)	> 128 µg/mL	128 µg/mL (≈ 520 µM)	16 µg/mL (≈ 65 µM)	32 µg/mL (≈ 130 µM)	128 µg/mL (≈ 520 µM)	8 µg/mL (≈ 32.5 µM)	16 µg/mL (≈ 65 µM)	8 µg/mL (≈ 32.5 µM)	32 µg/mL (≈ 130 µM)	64 µg/mL (≈ 260 µM)	8 µg/mL (≈ 32.5 µM)	128 µg/mL (≈ 520 µM)	> 128 µg/mL	32 µg/mL (≈ 130 µM)	MIC (Proteus mirabilis): > 128 µg/mL; MIC (Pseudomonas aeruginosa [5]): > 128 µg/mL; MIC (Escherichia coli): > 128 µg/mL; MIC (Candida parapsilosis [6]): 128 µg/mL (≈ 520 µM); MIC (Candida albicans [8]): 32 µg/mL (≈ 130 µM); MIC (Staphylococcus aureus): > 128 µg/mL; MIC (Pseudomonas aeruginosa [17]): > 128 µg/mL; MIC (Candida tropicalis [25]): > 128 µg/mL
